Experimental findings from ChEMBL document CHEMBL1144458, “Aminothiazole inhibitors of HCV RNA polymerase” (Bioorg Med Chem Lett, 2005) are described below.

Where only a bound is given, the exact number is not on record here.

A word on the IC50: it is the concentration that gives 50% inhibition. Low values mean greater potency in that assay, high ones weaker potency in that assay.

Sequence of RNA-directed RNA polymerase (O39930 whole entry): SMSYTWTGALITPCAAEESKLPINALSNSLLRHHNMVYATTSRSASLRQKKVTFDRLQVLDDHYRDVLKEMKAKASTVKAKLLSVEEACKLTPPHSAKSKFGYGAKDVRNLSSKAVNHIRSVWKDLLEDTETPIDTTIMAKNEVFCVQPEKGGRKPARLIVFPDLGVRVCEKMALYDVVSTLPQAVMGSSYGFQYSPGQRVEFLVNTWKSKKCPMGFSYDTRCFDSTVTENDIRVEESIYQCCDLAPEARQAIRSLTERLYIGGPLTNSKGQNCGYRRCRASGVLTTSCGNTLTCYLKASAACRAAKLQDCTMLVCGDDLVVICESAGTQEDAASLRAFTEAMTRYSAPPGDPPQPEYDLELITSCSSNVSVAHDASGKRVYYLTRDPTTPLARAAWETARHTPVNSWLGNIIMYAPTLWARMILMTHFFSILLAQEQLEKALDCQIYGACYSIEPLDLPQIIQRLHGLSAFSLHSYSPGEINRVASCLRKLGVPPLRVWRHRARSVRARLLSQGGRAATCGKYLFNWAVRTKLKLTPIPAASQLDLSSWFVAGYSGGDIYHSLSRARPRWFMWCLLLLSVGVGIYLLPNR

For the first data set, the target named is Cytochrome P450 2D6 (Homo sapiens, UniProt P10635). In words: Inhibitory concentration against Cytochrome P450 2D6. It counts as ADME.
Sequence of Cytochrome P450 2D6 (P10635 whole entry): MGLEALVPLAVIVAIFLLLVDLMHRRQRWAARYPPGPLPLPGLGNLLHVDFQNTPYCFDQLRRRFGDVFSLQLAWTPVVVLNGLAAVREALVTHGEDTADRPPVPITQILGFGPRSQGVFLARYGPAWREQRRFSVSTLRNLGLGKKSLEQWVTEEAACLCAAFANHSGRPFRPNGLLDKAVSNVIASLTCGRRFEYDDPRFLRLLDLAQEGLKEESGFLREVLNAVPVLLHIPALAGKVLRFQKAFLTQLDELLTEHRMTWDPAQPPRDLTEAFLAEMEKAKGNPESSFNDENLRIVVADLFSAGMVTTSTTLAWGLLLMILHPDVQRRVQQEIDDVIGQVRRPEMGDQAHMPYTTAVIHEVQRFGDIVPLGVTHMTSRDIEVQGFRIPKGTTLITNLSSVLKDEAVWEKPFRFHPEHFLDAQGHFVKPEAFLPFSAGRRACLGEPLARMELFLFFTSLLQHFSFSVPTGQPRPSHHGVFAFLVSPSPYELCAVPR
Conditions: not given
As to `O=C(O)c1cnc(N(C(=O)c2ccc(OCc3cccc(C(F)(F)F)c3)cc2)C2CCCCC2)s1`, the IC50 is over 30 µM.

A further data set deals with Cytochrome P450 3A4 (Homo sapiens, UniProt P08684). In words: Inhibitory concentration against Cytochrome P450 3A4. The class given is ADME.
Sequence of Cytochrome P450 3A4 (P08684 whole entry): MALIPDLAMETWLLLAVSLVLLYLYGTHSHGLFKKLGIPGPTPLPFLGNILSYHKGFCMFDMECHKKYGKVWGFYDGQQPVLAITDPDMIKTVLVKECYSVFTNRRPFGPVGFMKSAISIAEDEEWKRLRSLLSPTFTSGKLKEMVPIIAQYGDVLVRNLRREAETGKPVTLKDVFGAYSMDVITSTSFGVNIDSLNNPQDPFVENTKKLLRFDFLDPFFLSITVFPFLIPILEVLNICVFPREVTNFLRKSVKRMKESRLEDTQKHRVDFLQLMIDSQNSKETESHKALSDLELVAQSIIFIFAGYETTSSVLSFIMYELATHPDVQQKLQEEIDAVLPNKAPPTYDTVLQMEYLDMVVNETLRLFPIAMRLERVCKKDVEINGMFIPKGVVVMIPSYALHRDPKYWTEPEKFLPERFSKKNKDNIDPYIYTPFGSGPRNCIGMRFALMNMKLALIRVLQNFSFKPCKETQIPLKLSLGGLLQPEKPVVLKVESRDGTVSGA
Conditions: not given
As to `O=C(O)c1cnc(N(C(=O)c2ccc(OCc3cccc(C(F)(F)F)c3)cc2)C2CCCCC2)s1`, the IC50 is over 30 µM.

A further data set has as its target RNA-directed RNA polymerase (Hepacivirus hominis, UniProt O39930). The data set can be described thus: Inhibitory concentration against RNA dependent RNA polymerase nonstructural protein 5B of hepatitis C virus.
Conditions: not given
The method in brief: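 HCV NS5B D55 construct (6 nM), scintillation proximity assay: biotinylated oligoG12/polyC template-primer with GTP plus [3H]-GTP, in 20 mM HEPES pH 7.3, 7.5 mM DTT, 10 mM MgCl2, 60 mM NaCl, BSA, and RNasin, for 50 min at room temperature. Stopped with streptavidin SPA beads plus 100 mM EDTA; incorporated label counted. IC50 from single experiments over 11 serial 2-fold dilutions.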
`COc1ccccc1COc1ccc(C(=O)N(c2ncc(C(=O)O)s2)C2CCCCC2)cc1`: the IC50 was found to be 8.5 µM.

Regarding `O=C(O)c1cnc(N(C(=O)c2ccc(OCc3cccc(F)c3)cc2)C2CCCCC2)s1`, half-maximal inhibition (IC50) required 6.5 µM.

`COc1ccccc1Oc1ccc(C(=O)N(c2ncc(C(=O)O)s2)C2CCCCC2)cc1` showed an IC50 of 8.5 µM.

The molecule `O=C(O)c1cnc(N(C(=O)c2ccc(Oc3cccc(C(F)(F)F)c3)cc2)C2CCCCC2)s1` registered an IC50 of 4.4 µM.

The molecule `O=C(O)c1cnc(N(C(=O)c2ccc(Oc3ccccc3)cc2)C2CCSCC2)s1` yielded an IC50 of 13 µM.

As to `O=C(O)c1cnc(N(C(=O)c2ccc(OCc3ccccn3)cc2)C2CCCCC2)s1`, the concentration for half-maximal inhibition (IC50) is 15 µM.

Turning to `CC(C)N(C(=O)c1ccc(Oc2ccccc2)cc1)c1ncc(C(=O)O)s1`, the IC50 is over 50 µM.

In turn, `O=C(O)c1cnc(N(C(=O)c2ccc(Oc3cccc(Cl)c3)cc2)C2CCCCC2)s1` gave an IC50 of 2.8 µM.

`COc1cccc(Oc2ccc(C(=O)N(c3ncc(C(=O)O)s3)C3CCCCC3)cc2)c1`: the IC50 was 3.1 µM.

Molecule `O=C(O)c1cnc(N(C(=O)c2ccc(Oc3ccc(Cl)cc3)cc2)C2CCCCC2)s1` gave an IC50 of 4.2 µM. This IC50 and that of the molecule before are within 1.5-fold of each other.

Take `O=C(O)c1csc(N(C(=O)c2ccc(Oc3ccccc3)cc2)C2CCCCC2)n1`: the IC50 came to 10 µM.

For the molecule `O=C(O)c1cnc(N(C(=O)c2ccc(Oc3ccccc3)cc2)C2CCS(=O)(=O)CC2)s1`, the IC50 is over 50 µM.

In the case of `O=C(Nc1nc(C(=O)O)cs1)c1ccc(Oc2ccccc2)cc1`, the IC50 is over 50 µM.

As for `O=C(O)c1cnc(N(C(=O)c2ccc(OCc3ccc(F)cc3)cc2)C2CCCCC2)s1`, 3.9 µM corresponded to half-maximal inhibition (IC50).

In turn, `CC(C)N(C(=O)c1ccc(Oc2ccccc2)cc1)c1nc(C(=O)O)cs1` showed a 50% inhibitory concentration (IC50) of over 50 µM.

For the molecule `O=C(O)c1cnc(N(C(=O)c2ccc(OCc3cccc(C(F)(F)F)c3)cc2)C2CCCCC2)s1`, half-maximal inhibition (IC50) was put at 1.4 µM.

Turning to `O=C(Nc1ncc(C(=O)O)s1)c1ccc(Oc2ccccc2)cc1`, the IC50 was over 50 µM.

As for `O=C(O)c1cnc(N(C(=O)c2ccc(OCc3ccccc3F)cc2)C2CCCCC2)s1`, inhibition was half-maximal at 4 µM (IC50).

Take `O=C(O)c1cnc(N(C(=O)c2ccc(Oc3ccc(Cl)c(Cl)c3)cc2)C2CCCCC2)s1`: the IC50 was 2.6 µM.

Molecule `O=C(O)c1cnc(N(C(=O)c2ccc(OCc3cccs3)cc2)C2CCCCC2)s1` showed an IC50 of 7 µM. Compared with the last molecule, the IC50 is about 2.7-fold higher.

Take `O=C(O)c1cnc(N(C(=O)c2ccc(OCc3ccccc3)cc2)C2CCCCC2)s1`: 6.5 µM corresponded to half-maximal inhibition (IC50).

`COc1ccc(Oc2ccc(C(=O)N(c3ncc(C(=O)O)s3)C3CCCCC3)cc2)cc1OC` showed an IC50 of 3.5 µM.

With `O=C(O)c1cnc(N(C(=O)c2ccc(OC3CCCCC3)cc2)C2CCCCC2)s1`, the IC50 was 5.5 µM.

Regarding `O=C(O)c1cnc(N(C(=O)c2ccc(OCc3ccccc3C(F)(F)F)cc2)C2CCCCC2)s1`, the half-maximal inhibitory concentration (IC50) worked out at 5.1 µM.

Turning to `COc1cccc(COc2ccc(C(=O)N(c3ncc(C(=O)O)s3)C3CCCCC3)cc2)c1`, the IC50 amounted to 3.2 µM.

`O=C(O)c1cnc(N(C(=O)c2ccc(Oc3ccccc3)cc2)C2CCCCC2)s1`: the midpoint of inhibition, the IC50, lay at 7 µM.

For `O=C(O)c1cnc(N(C(=O)c2ccc(Oc3cccc(OC(F)(F)F)c3)cc2)C2CCCCC2)s1`, it took 5.2 µM to reach half-maximal inhibition (IC50).

As to `C[C@@H]1C[C@@H](N(C(=O)c2ccc(Oc3ccccc3)cc2)c2ncc(C(=O)O)s2)CC(C)(C)C1` (single isomer, unassigned), the IC50 came out at 6 µM.

Take `C[C@@H]1C[C@@H](N(C(=O)c2ccc(Oc3ccccc3)cc2)c2nc(C(=O)O)cs2)CC(C)(C)C1` (single isomer, unassigned): the IC50 was 5.5 µM.

Regarding `C[C@H]1CCCC[C@@H]1N(C(=O)c1ccc(Oc2ccccc2)cc1)c1ncc(C(=O)O)s1` (single isomer, unassigned; cis), the IC50 was found to be 6.1 µM.

Molecule `C[C@H]1CCCC[C@@H]1N(C(=O)c1ccc(Oc2ccccc2)cc1)c1ncc(C(=O)O)s1` (single isomer, unassigned; trans) returned an IC50 of 9.4 µM.

Consider `CC(C)(C)[C@H]1CC[C@H](N(C(=O)c2ccc(Oc3ccccc3)cc2)c2ncc(C(=O)O)s2)CC1` (stereo in doubt; cis), for which the midpoint of inhibition, the IC50, lay at 3.4 µM. This IC50 lies about 2.8-fold lower than the previous one.

Regarding `C[C@H]1CC[C@H](N(C(=O)c2ccc(Oc3ccccc3)cc2)c2ncc(C(=O)O)s2)CC1` (stereo in doubt; cis), the half-inhibitory concentration (IC50) was found to be 6.6 µM.

Molecule `CC(C)(C)[C@H]1CC[C@@H](N(C(=O)c2ccc(Oc3ccccc3)cc2)c2nc(C(=O)O)cs2)CC1` (stereo in doubt; cis) gave an IC50 of 2.8 µM. This IC50 lies about 2.4-fold lower than the previous one.

In turn, `C[C@@H]1CCCC[C@H]1N(C(=O)c1ccc(Oc2ccccc2)cc1)c1nc(C(=O)O)cs1` (stereo in doubt; cis) displayed an IC50 of 7.6 µM. Compared with the last molecule, the IC50 is about 2.7-fold higher.

`C[C@H]1CC[C@@H](N(C(=O)c2ccc(Oc3ccccc3)cc2)c2nc(C(=O)O)cs2)CC1` (stereo in doubt; cis) displayed an IC50 of 5.7 µM. This IC50 and that of the molecule before are within 1.5-fold of each other.

As to `CC(C)(C)[C@H]1CC[C@H](N(C(=O)c2ccc(Oc3ccccc3)cc2)c2ncc(C(=O)O)s2)CC1` (stereo in doubt; trans), the IC50 was 6 µM.

As for `C[C@H]1CC[C@H](N(C(=O)c2ccc(Oc3ccccc3)cc2)c2ncc(C(=O)O)s2)CC1` (stereo in doubt; trans), half-maximal inhibition (IC50) was put at 5 µM.

As to `CC(C)(C)[C@H]1CC[C@@H](N(C(=O)c2ccc(Oc3ccccc3)cc2)c2nc(C(=O)O)cs2)CC1` (stereo in doubt; trans), the IC50 is 4.7 µM. This IC50 and that of the molecule before are within 1.5-fold of each other.

In the case of `C[C@@H]1CCCC[C@H]1N(C(=O)c1ccc(Oc2ccccc2)cc1)c1nc(C(=O)O)cs1` (stereo in doubt; trans), the IC50 is 11 µM.

Consider `C[C@H]1CC[C@@H](N(C(=O)c2ccc(Oc3ccccc3)cc2)c2nc(C(=O)O)cs2)CC1` (stereo in doubt; trans), for which half-maximal inhibition (IC50) required 5.4 µM.

System in another data set: not listed separately
In words: Permeability determined in Caco-2 experiment. It counts as ADME. Conditions: human, read-out: Permeability. On the technique in general: Caco-2 monolayers are a common model of the intestinal barrier.
On to `O=C(O)c1cnc(N(C(=O)c2ccc(OCc3cccc(C(F)(F)F)c3)cc2)C2CCCCC2)s1`, for which the Papp was found to be 14.7 ×10⁻⁶ cm/s.

System in another data set: not listed separately
In words: Clearance rate from human hepatocytes. The class given is ADME, Liver, Hepatocyte.
Conditions: not given
For `O=C(O)c1cnc(N(C(=O)c2ccc(OCc3cccc(C(F)(F)F)c3)cc2)C2CCCCC2)s1`, the CL was found to be 5 lL/min/million.
